Measured values taken from ChEMBL document CHEMBL5226313, “Discovery of an Orally Efficacious MYC Inhibitor for Liver Cancer Using a GNMT-Based High-Throughput Screening System and Structure-Activity Relationship Analysis” (J Med Chem, 2021).
Active and inactive are the calls of the source. The rule behind the calls is not given here.

Assays:
[1] = target: T1, Glycine N-methyltransferase (Homo sapiens) (UniProt Q14749); experiment: Induction of GNMT in human H7GPL cells assessed as fold increase in promoter-driven luciferase reporter expression at 10 uM measured after 24 hrs by luminescence assay relative to control; type: cell-based; settings: filed as activator
T1 sequence (whole entry): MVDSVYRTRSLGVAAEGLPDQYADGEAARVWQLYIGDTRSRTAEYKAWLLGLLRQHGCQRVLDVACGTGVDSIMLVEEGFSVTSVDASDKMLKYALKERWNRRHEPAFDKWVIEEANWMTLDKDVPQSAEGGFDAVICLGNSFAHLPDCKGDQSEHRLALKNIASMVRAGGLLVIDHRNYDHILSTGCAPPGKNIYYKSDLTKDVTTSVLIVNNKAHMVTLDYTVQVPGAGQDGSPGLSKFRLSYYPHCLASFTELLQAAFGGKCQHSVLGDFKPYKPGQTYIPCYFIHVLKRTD

[2] = target: T1, Glycine N-methyltransferase (Homo sapiens); experiment: Induction of GNMT in human H7GPL cells assessed as fold increase in promoter-driven luciferase reporter expression at 2.5 uM measured after 24 hrs by luminescence assay relative to control; type: cell-based; settings: filed as activator
Outline: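 H7GPL cells (Huh7 carrying a stable lentiviral GNMT promoter–luciferase reporter, kept in 1 μg/mL puromycin) treated with compound for 24 h, then luciferase measured. Luciferase activity normalised to cell viability and expressed as fold over solvent control; means ± SD, n = 3.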

[3] = Cytotoxicity against human H7GPL cells at 10 uM measured after 72 hrs by MTS assay; type: toxicity, cell-based
Outline: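 H7GPL-1 cells seeded at 3 × 10³ per well overnight, then exposed to 10 μM compound for 72 h. Medium replaced with MTS/PMS reagent (20:1) and incubated 1.5 h at 37 °C in 5% CO2; absorbance read at 490 nm. Viability expressed relative to control, where 100% means no cytotoxicity.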

[4] = target: T1, Glycine N-methyltransferase (Homo sapiens); experiment: Induction of GNMT in human H7GPL cells assessed as fold increase in promoter-driven luciferase reporter expression measured after 24 hrs by luminescence assay relative to control; type: cell-based; settings: filed as activator, dose 0.15-10 µM
[5] = tested on: Huh-7; experiment: Induction of GNMT mRNA expression in human Huh-7 cells at 2.5 uM measured after 24 hrs by qRT-PCR analysis; type: functional, cell-based
Outline: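 Huh7 cells exposed to 2.5 μM for 24 h, then RNA harvested. GNMT mRNA quantified by qRT-PCR, normalised to an internal control and expressed as fold over solvent control; means ± SD, n = 3.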

[6] = tested on: Huh-7; experiment: Induction of GNMT protein expression in human Huh-7 cells at 2.5 uM measured after 24 hrs; type: functional, cell-based
[7] = tested on: Huh-7; experiment: Antitumor activity against human Huh-7 cells xenografted in mouse tumor model assessed as inhibition of tumor growth at 25 to 300 mg/kg, po treated for 30 days; type: functional, organism-based; settings: dose 25-300 mg/kg, time 30.0 day
Outline: (§1)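 Female Balb/c nude mice, 5–6 weeks old, injected subcutaneously in the right flank with 1 × 10⁶ Huh7 cells. Once tumors were palpable, animals were randomised and dosed orally every day for 30 days at 25, 100 or 300 mpk, or vehicle; sorafenib 25 mpk as reference group. Tumors measured by caliper throughout; body weight recorded during treatment.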

[8] = Toxicity in mouse xenografted with human Huh-7 cells assessed as body weight at 25 to 300 mg/kg, po treated for 30 days; type: organism-based; settings: in vivo, 720 h, dose 25-300 mg/kg, time 30 day; outline: as §1
[9] = tested on: Huh-7; experiment: Antiproliferative activity against human Huh-7 cells assessed as inhibition of cell growth incubated for 72 hrs by Alamar blue assay; type: functional, cell-based; settings: dose 0.3-80 µM
Outline: (§2)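 Cells seeded in 96-well plates and exposed to a range of drug concentrations for 72 h; Alamar Blue added for a further 4 h. Viable cells expressed as percentage of solvent-treated control; means ± SD, n = 3. Cells kept in DMEM with 10% FBS, 2 mM L-glutamine, 0.1 mM non-essential amino acids and antibiotics at 37 °C in humidified CO2.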

[10] = tested on: Hep 3B2; experiment: Antiproliferative activity against human Hep3B cells assessed as inhibition of cell growth incubated for 72 hrs by Alamar blue assay; type: functional, cell-based; settings: dose 0.3-80 µM; outline: as §2
[11] = tested on: HepG2; experiment: Antiproliferative activity against human HepG2 cells assessed as inhibition of cell growth incubated for 72 hrs by Alamar blue assay; type: functional, cell-based; settings: dose 0.3-80 µM; outline: as §2
[12] = tested on: HepG2; experiment: Inhibition of colony formation in human HepG2 cells after 10 days by crystal violet staining based assay; type: functional, cell-based; settings: dose 0.6-10 µM, time 10.0 day
Outline: (§3)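 Cells seeded at 1 × 10⁴ per well overnight in six-well plates, then exposed to the specified drug concentrations for 10 days at 37 °C in 5% CO2. Surviving colonies stained with crystal violet and counted; means ± SD, n = 3.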

[13] = tested on: Huh-7; experiment: Inhibition of colony formation in human Huh-7 cells after 10 days by crystal violet staining based assay; type: functional, cell-based; settings: dose 0.6-10 µM, time 10.0 day; outline: as §3
[14] = tested on: Huh-7; experiment: Antitumor activity against human Huh-7 cells xenografted in mouse tumor model assessed as reduction in tumor volume at 10 to 25 mg/kg, po treated for 30 days; type: functional, organism-based; settings: dose 10-25 mg/kg, time 30.0 day
Outline: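 Huh7 xenografts (1 × 10⁶ cells s.c., right flank) in female Balb/c nude mice aged 5–6 weeks. After tumors became palpable, mice were randomised and dosed orally every day at 10 or 25 mpk, or solvent; sorafenib 25 mpk as comparator. Caliper monitoring of tumor growth over about 4 weeks; mean ± SE, n = 6.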

[15] = Toxicity in NOD-SCID mouse assessed as survival at 10 to 25 mg/kg, po treated for 30 days; type: organism-based; settings: in vivo, 720 h, dose 10-25 mg/kg, time 30 day
Outline: (§4)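 Huh7 cells (1 × 10⁶) were injected subcutaneously into the right flank of five- to six-week-old female mice. Once tumours were palpable, mice were randomised and dosed orally every day for 30 days at 10 or 25 mpk, with vehicle and sorafenib (25 mpk) groups alongside. Survival, body weight, liver function tests and organ morphology were monitored during treatment.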

[16] = Toxicity in NOD-SCID mouse assessed as body weight at 10 to 25 mg/kg, po treated for 30 days; type: organism-based; settings: in vivo, 720 h, dose 10-25 mg/kg, time 30 day; outline: as §4
[17] = Toxicity in NOD-SCID mouse assessed as liver function at 10 to 25 mg/kg, po treated for 30 days; type: organism-based; settings: in vivo, 720 h, dose 10-25 mg/kg, time 30 day; outline: as §4
[18] = Toxicity in NOD-SCID mouse assessed as organ morphology at 10 to 25 mg/kg, po treated for 30 days; type: organism-based; settings: in vivo, 720 h, dose 10-25 mg/kg, time 30 day; outline: as §4
[19] = tested on: Huh-7; experiment: Effect on HDAC1 protein expression in human Huh-7 cells at 0.6 to 10 uM incubated for 24 hrs by immunoblot analysis; type: functional, cell-based; settings: dose 0.6-10 µM
Outline: (§5)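 Huh7 or HepG2 cells exposed to the indicated concentrations for 24 h. Lysates prepared in RIPA buffer with phosphatase inhibitors (10 mM Na3VO4, 1 mM NaF, 5 mM NaPPi) and protease inhibitor cocktail; protein quantified by Bio-Rad assay. HDAC1 and HDAC2 detected by immunoblot, with GAPDH as loading control.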

[20] = tested on: Huh-7; experiment: Effect on HDAC2 protein expression in human Huh-7 cells at 0.6 to 10 uM incubated for 24 hrs by immunoblot analysis; type: functional, cell-based; settings: dose 0.6-10 µM; outline: as §5
[21] = tested on: HepG2; experiment: Effect on HDAC1 protein expression in human HepG2 cells at 0.6 to 10 uM incubated for 24 hrs by immunoblot analysis; type: functional, cell-based; settings: dose 0.6-10 µM; outline: as §5
[22] = tested on: HepG2; experiment: Effect on HDAC2 protein expression in human HepG2 cells at 0.6 to 10 uM incubated for 24 hrs by immunoblot analysis; type: functional, cell-based; settings: dose 0.6-10 µM; outline: as §5
[23] = tested on: HepG2; experiment: Inhibition of MYC mRNA expression in human HepG2 cells at 0.6 to 10 uM incubated for 24 hrs by immunoblot analysis; type: functional, cell-based; settings: dose 0.6-10 µM, in the assay text read “qRT-PCR analysis” for “immunoblot analysis”
Outline: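 Huh7 or HepG2 cells treated with the indicated concentrations for 24 h. Myc mRNA measured by qRT-PCR and expressed as fold over solvent control; means ± SD, n = 3.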

[24] = tested on: Huh-7; experiment: Reduction in MYC protein expression in tumor of mouse xenografted with human Huh-7 cells at 10 to 25 mg/kg, po treated for 30 days; type: functional, organism-based; settings: dose 10-25 mg/kg, time 30.0 day
Outline: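 Tumors taken from Huh7 xenografted nude mice dosed orally every day at 10 or 25 mpk. Tumor lysates prepared in RIPA buffer containing phosphatase and protease inhibitors. MYC and GNMT detected by immunoblot with β-actin as loading control; n = 6 mice per group.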

[25] = tested on: Huh-7; experiment: Increase in p21 expression in human Huh-7 cells at 0.6 to 10 uM incubated for 24 hrs by qRT-PCR analysis; settings: dose 0.6-10 µM
[26] = Drug uptake in NOD-SCID mouse assessed as compound level in liver tissue at 25 mg/kg, po treated for 30 days; settings: in vivo, 720 h

SMILES	fold change (FC) [1]	fold change (FC) [2]	other results
C/C(=N\NC(=O)c1ccccc1O)c1ccccn1	9.79	0.38	
C/C(=N\NC(=O)c1cc2ccccc2cc1O)c1cccs1	1.42	1.24	
C/C(=N\NC(=O)c1ccccc1)c1ccccn1	6.96	0.59	
Cc1ccc(COc2ccc3ccc(=O)oc3c2)cc1			Activity [3]: Non-Toxic
c1ccc(-n2ncc3c(N4CCC5(CC4)OCCO5)ncnc32)cc1			Activity [3]: Non-Toxic
C/C(=N\NC(=O)c1cc2ccccc2cc1O)c1ccccn1		6.7	Activity [3]: Non-Toxic; Activity [4]: Dose-Dependent Effect; Activity [5]: Active; Activity [6]: Active; inhibition [7]: Active; Activity [8]: Non-Toxic
O=C(NN=C(c1ccccn1)c1ccccn1)c1ccc(O)cc1O	1.14	4.7	
C/C(=N\NC(=O)c1cc2ccccc2cc1O)c1cccnc1	1.15	1.33	
O=C(NN=C(c1ccccn1)c1ccccn1)c1ccccc1O	5.86	4.55	
C/C(=N\NC(=O)c1cc2ccccc2cc1O)c1ccc([N+](=O)[O-])cc1	0.9	1.01	
C/C(=N\NC(=O)c1c(O)cccc1O)c1ccccn1	11	0.61	
O=C(N/N=C/c1ccccn1)c1ccccc1O	0.88	1.4	
O=C(N/N=C/c1ccc[nH]1)c1cc2ccccc2cc1O	1.56	1.19	
c1ccc(OCc2nc3ccccc3s2)cc1 [2-(PHENOXYMETHYL)BENZOTHIAZOLE]			Activity [3]: Non-Toxic
COc1ccccc1C(=O)N/N=C(\C)c1ccccn1	1.31	1.72	
C/C(=N\NC(=O)c1cc2ccccc2cc1O)c1ccc[nH]1	1.04	1.22	
O=C(NN=C(c1ccccn1)c1ccccn1)c1cc2ccccc2cc1O	5.94	7.56	
C/C(=N\NC(=O)c1cc2ccccc2cc1O)c1ccc2ccccc2n1	0.99	3.31	
C/C(=N\NC(=O)c1cc2ccccc2cc1O)c1ccccc1	1.37	1.16	
C/C(=N\NC(=O)c1cccc(O)c1)c1ccccn1	6.66	13.3	
C/C(=N\NC(=O)c1cc2ccccc2cc1O)c1ccco1	1.18	1.42	
C/C(=N\NC(=O)c1cccnc1N)c1ccccn1	8.26	11.1	Activity [9]: Dose-Dependent Effect; Activity [10]: Dose-Dependent Effect; Activity [11]: Dose-Dependent Effect; inhibition [12]: Dose-Dependent Effect; inhibition [13]: Dose-Dependent Effect; inhibition [14]: Active; Activity [15]: Non-Toxic; Activity [16]: Non-Toxic; Activity [17]: Non-Toxic; Activity [18]: Non-Toxic; Activity [19]: inactive; Activity [20]: inactive; Activity [21]: inactive; Activity [22]: inactive; inhibition [23]: Active; Activity [24]: Active; Activity [25]: Active; Drug uptake [26]: Active
O=C(N/N=C/c1ccccn1)c1cc2ccccc2cc1O	1.09	1.79	
C/C(=N\NC(=O)c1ccc(O)cc1O)c1ccccn1	1.5	4.88	
O=C(N/N=C/c1ccco1)c1cc2ccccc2cc1O	1.04	1.22	
COc1ccc(/C(C)=N/NC(=O)c2cc3ccccc3cc2O)cc1	0.9	1.2	
O=C(N/N=C/c1cccs1)c1cc2ccccc2cc1O	1.36	0.12	
C/C(=N\NC(=O)c1ccccc1N)c1ccccn1	11	0.93	
O=C(N/N=C/c1ccc2ccccc2n1)c1cc2ccccc2cc1O	1.01	1.11	
